From ChEMBL document CHEMBL1123879, “Synthesis and antiarrhythmic activity of novel 3-alkyl-1-[omega-[4-[(alkylsulfonyl)amino]phenyl]-omega- hydroxyalkyl]-1H-imidazolium salts and related compounds” (J Med Chem, 1987) come the findings set out here.

For assay [1], the species on record is Canis familiaris. Description: Maximum observed change in FRP from control was determined in isolated canine ventricular muscle fibers at a concentration of 100 uM. The format is functional, Canis lupus familiaris, Muscle tissue. The gist of the method: (§1)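 Canine right ventricular papillary muscle strips superfused with O2/CO2-gassed saline at 36 ± 0.5 °C. Bipolar electrogram recording. Stimulated at 4× diastolic threshold (2 ms pulses), equilibrated 60 min. FRP measured at 1000 ms cycle length by S2 after every tenth S1 at shortening intervals. Cumulative concentrations; one compound per strip, with vehicle controls. Readout is concentration giving a 20% FRP change, or maximal change; log mean with 90% CI when n > 2.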

Assay [2] is filed under the species Canis familiaris. Description: (§2) Concentration that causes 20% increase in ADP95 (action potential duration at 95% repolarization) was determined on isolated canine cardiac Purkinje fibers. The format is functional, Canis lupus familiaris, Purkinje fiber. The gist of the method:
(§3)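 Canine cardiac Purkinje fibres in gassed physiological saline (95% O2–5% CO2, pH 7.35–7.40) at 36 ± 0.5 °C. Paced at 1.0 Hz with 2 ms pulses at twice diastolic threshold. Intracellular microelectrode recording after up to 1 h of stabilisation; 30 min exposure per concentration; one compound per fibre, with vehicle controls. Readout is concentration giving a 20% change in APD95, or maximal APD95 change; log mean with 90% CI when n > 2.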

For assay [3], the species on record is Canis familiaris. Description: (§4) Concentration that causes 20% increase in functional refractory period (FRP) was determined on isolated canine ventricular muscle fibers. On the set-up: species or system Canis lupus familiaris, Muscle tissue. A digest of the protocol:
as §1

The species entered for assay [4] is Canis familiaris. The assay is described as follows: Maximum observed change in ADP95 from control value was determined in isolated canine cardiac uM. The class given is functional, Canis lupus familiaris. The gist of the method:
as §3

Assay [5] is filed under the species Canis familiaris. Described as §4. To be noted: Canis lupus familiaris; Muscle tissue. A digest of the protocol: as §1
Assay [6] is filed under the species Canis familiaris. Described as §2. The format is functional. To be noted: Canis lupus familiaris; Purkinje fiber. The gist of the method:
as §3

Where [7] appears, read: Canis lupus familiaris, Muscle tissue.

`CC[n+]1ccn(CC(=O)c2ccc(NS(C)(=O)=O)cc2)c1.[Cl-]`: in the assay listed under Canis familiaris [1], the “Max delta FRP” value is 26%. Moreover, the Activity in the assay listed under Canis familiaris [2] stood at 49.4 µM; in the assay listed under Canis familiaris [3], 28.2 µM. Besides, the “Max delta APD95” value in the assay listed under Canis familiaris [4] stood at 26%.

For `CC(C)[n+]1ccn(CC(=O)c2ccc(NS(C)(=O)=O)cc2)c1.[Cl-]`, the Activity entry in the assay filed under Canis familiaris [5] and in the assay filed under Canis familiaris [6] was “Not recorded” each time. For the same compound, the “Max delta FRP” value in the assay listed under Canis familiaris [1] came out at 14%. In addition, in the assay listed under Canis familiaris [4] (Canis lupus familiaris), the “Max delta APD95” value is “Minimal effects”.

In the case of `Cc1n(CC(=O)c2ccc(NS(C)(=O)=O)cc2)cc[n+]1C.[Cl-]`, in the assay filed under Canis familiaris [1], the “Max delta FRP” value was 32%. The Activity came out at 24.8 µM in the assay filed under Canis familiaris [2] and 14.7 µM in the assay filed under Canis familiaris [3]. Moreover, in the assay filed under Canis familiaris [4], the “Max delta APD95” value is reported as 33%.

In the case of `C[n+]1ccn(CC(O)c2ccc(NS(C)(=O)=O)cc2)c1` (configuration not stated), the “Max delta FRP” value in the assay listed under Canis familiaris [1] is recorded as 24%. The Activity in the assay listed under Canis familiaris [2] came to 0.6 µM; in the assay filed under Canis familiaris [3], 8.7 µM. Besides, the “Max delta APD95” value in the assay listed under Canis familiaris [4] came out at 55%.

In the case of `C[n+]1ccn(C[C@H](O)c2ccc(NS(C)(=O)=O)cc2)c1.[Cl-]`, the “Max delta FRP” value in the assay filed under Canis familiaris [1] worked out at 25%. For the same compound, the results for the Activity in the assay filed under Canis familiaris [2] and in the assay listed under Canis familiaris [3] were 0.3 µM and 14 µM, respectively. Also, in the assay filed under Canis familiaris [4], the “Max delta APD95” value is listed as 58%.

For `C[n+]1ccn(CCC(O)c2ccc(NS(C)(=O)=O)cc2)c1.[Cl-]` (configuration not stated), the Activity entry is “Not recorded” in the assay listed under Canis familiaris [6] and 100 µM in the assay listed under Canis familiaris [3]. Moreover, in the assay filed under Canis familiaris [1], the “Max delta FRP” value turned out to be 20%. Moreover, the “Max delta APD95” value in the assay filed under Canis familiaris [4] (Canis lupus familiaris) was “Minimal effects”.

Take `C[n+]1ccn(CC(O)c2ccc(NS(=O)(=O)C(F)(F)F)cc2)c1` (configuration not stated): the Activity entry in the assay listed under Canis familiaris [5] and in the assay filed under Canis familiaris [6] was “Not recorded” each time. Moreover, in the assay filed under Canis familiaris [1] (setting [7]), the “Max delta FRP” value is reported as “Minimal effects”. Moreover, the “Max delta APD95” value in the assay filed under Canis familiaris [4] (Canis lupus familiaris) was “Minimal effects”.

For the compound `Cc1c(C)[n+](C)c(C)n1CC(=O)c1ccc(NS(C)(=O)=O)cc1.[Cl-]`, the Activity entry in the assay listed under Canis familiaris [6] was “Not recorded”; in the assay listed under Canis familiaris [3], 15.8 µM. The “Max delta FRP” value in the assay listed under Canis familiaris [1] was 26%. Further, the “Max delta APD95” value in the assay listed under Canis familiaris [4] (Canis lupus familiaris) is “Minimal effects”.

As to `C[n+]1ccn(CCCc2ccc(NS(C)(=O)=O)cc2)c1.O=P([O-])(O)O`, the Activity entry in the assay filed under Canis familiaris [5] was “Not recorded”; in the assay filed under Canis familiaris [2], 7.2 µM. For the same compound, in the assay listed under Canis familiaris [1], the “Max delta FRP” value came out at 13%. Further, the “Max delta APD95” value in the assay filed under Canis familiaris [4] is on record as 47%.

As for `C[n+]1ccn(C[C@@H](O)c2ccc(NS(C)(=O)=O)cc2)c1.[Cl-]`, in the assay filed under Canis familiaris [1], the “Max delta FRP” value is listed as 31%. Besides, the Activity in the assay filed under Canis familiaris [2] is 0.7 µM; in the assay listed under Canis familiaris [3] it was 7.5 µM. In addition, in the assay filed under Canis familiaris [4], the “Max delta APD95” value is given as 74%.

On to `CC[n+]1ccn(CC(O)c2ccc(NS(C)(=O)=O)cc2)c1.[Cl-]` (configuration not stated), for which the “Max delta FRP” value in the assay filed under Canis familiaris [1] was 26%. For the same compound, the values for the Activity in the assay listed under Canis familiaris [2] and in the assay filed under Canis familiaris [3] were 6.2 µM and 28.2 µM, respectively. For the same compound, in the assay listed under Canis familiaris [4], the “Max delta APD95” value amounted to 65%.

As to `CCS(=O)(=O)Nc1ccc(C(=O)Cn2cc[n+](C)c2)cc1.[Cl-]`, the “Max delta FRP” value in the assay filed under Canis familiaris [1] worked out at 26%. The Activity in the assay listed under Canis familiaris [2] amounted to 29 µM; in the assay filed under Canis familiaris [3], 40 µM. In the assay listed under Canis familiaris [4], the “Max delta APD95” value was determined as 33%.

As for `C[n+]1ccn(CC(O)c2ccccc2)c1.[Br-]` (configuration not stated), the Activity result in the assay filed under Canis familiaris [6] is “Not recorded”; in the assay filed under Canis familiaris [3], 50 µM. The “Max delta FRP” value in the assay listed under Canis familiaris [1] is 22%. The “Max delta APD95” value in the assay filed under Canis familiaris [4] is 12%.

Regarding `C[n+]1ccn(CC(=O)c2ccccc2)c1.[Br-]`, the Activity entry in the assay listed under Canis familiaris [5] was “Not recorded”; in the assay listed under Canis familiaris [2] it was 69 µM. The “Max delta FRP” value in the assay listed under Canis familiaris [1] (setting [7]) is listed as “Minimal effects”.

Take `CCS(=O)(=O)Nc1ccc(C(O)Cn2cc[n+](C)c2)cc1.[Cl-]` (configuration not stated): in the assay listed under Canis familiaris [1], the “Max delta FRP” value came out at 27%. For the same compound, the Activity in the assay listed under Canis familiaris [2] was 30 µM; in the assay listed under Canis familiaris [3] it was 14.5 µM. In the assay filed under Canis familiaris [4], the “Max delta APD95” value worked out at 27%.

`CC(C)[n+]1ccn(CC(O)c2ccc(NS(C)(=O)=O)cc2)c1` (configuration not stated): the Activity entry in the assay filed under Canis familiaris [5] and in the assay filed under Canis familiaris [6] was “Not recorded” each time. In addition, the “Max delta APD95” value in the assay listed under Canis familiaris [4] (Canis lupus familiaris) was “Minimal effects”.
